High-throughput results: PubChem, Broad Institute
Most compounds without a hit are left out; they make up all but 3.1% or so of the library.
ERAP1 inh = inhibitors of human ERAP1 aminopeptidase | Q9NZ08 | recombinant ERAP1, Leu-AMC fluorescence, 60 min | inhibition, % at 10.7 µM | actives 0.15% (n = 340,000) | AID 652197;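 active = mean replicate inhibition of at least 30%, or all replicates individually reaching that 30% level; inactive = mean below 30% and not every replicate reaching it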;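 note: 0% = neutral control wells and 100% = L-leucinethiol positive control wells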
Target sequence (Q9NZ08 whole entry, looked up): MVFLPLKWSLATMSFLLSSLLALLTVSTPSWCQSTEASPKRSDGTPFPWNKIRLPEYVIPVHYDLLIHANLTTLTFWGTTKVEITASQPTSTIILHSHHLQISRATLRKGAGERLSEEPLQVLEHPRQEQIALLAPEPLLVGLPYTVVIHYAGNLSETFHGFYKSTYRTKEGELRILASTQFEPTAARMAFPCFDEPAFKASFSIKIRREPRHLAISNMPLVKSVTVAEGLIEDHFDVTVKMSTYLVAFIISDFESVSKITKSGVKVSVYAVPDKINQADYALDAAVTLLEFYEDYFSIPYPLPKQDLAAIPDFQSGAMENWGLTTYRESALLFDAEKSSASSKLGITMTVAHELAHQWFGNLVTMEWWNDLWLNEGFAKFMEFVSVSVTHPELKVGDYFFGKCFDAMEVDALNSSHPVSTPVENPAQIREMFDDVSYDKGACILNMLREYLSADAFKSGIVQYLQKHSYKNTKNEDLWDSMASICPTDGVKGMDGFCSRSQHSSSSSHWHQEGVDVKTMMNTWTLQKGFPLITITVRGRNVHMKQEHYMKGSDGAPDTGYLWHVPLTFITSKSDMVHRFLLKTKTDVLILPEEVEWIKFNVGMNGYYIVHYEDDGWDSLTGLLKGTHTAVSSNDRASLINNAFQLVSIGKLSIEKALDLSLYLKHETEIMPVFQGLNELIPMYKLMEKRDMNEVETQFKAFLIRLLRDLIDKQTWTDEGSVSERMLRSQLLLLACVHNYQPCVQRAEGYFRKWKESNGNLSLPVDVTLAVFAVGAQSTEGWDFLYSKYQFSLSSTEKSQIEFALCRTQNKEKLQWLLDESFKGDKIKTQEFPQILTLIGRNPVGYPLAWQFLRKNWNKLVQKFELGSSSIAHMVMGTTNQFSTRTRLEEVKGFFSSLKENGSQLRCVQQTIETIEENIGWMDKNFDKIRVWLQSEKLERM
rRNA inh HTS = inhibits bacterial ribosomal RNA function over humanized ribosomes. E. coli WT GFP vs humanized-ribosome RFP mutants, fluorescence, 24 h; active compounds read low; DMSO median 0, no signal -100. GFP signal change (wild-type ribosome), % (test concentration not listed). actives 1.6% (n = 350,000). AID 720706;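 active = significant combined selectivity score with lowered wild-type GFP, culture density cut under 30%, mutant RFP and density less affected; inactive = any of these conditions unmet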
CFTR F508del cor = CFTR F508del correction in bronchial cells; actives 0.36% (n = 350,000); activity (quench increase), % at 7.58 µM; CFBE cells, YFP halide quenching; stimulated with forskolin plus potentiator P3; % fluorescence drop versus neutral controls;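 active = mean added fluorescence quench of at least 8% versus neutral control, with both replicates also reaching 8%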;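 note: cells transiently co-express mutant CFTR-F508del with the halide-sensitive YFP; corrector assay measuring rescue of mutant channel to the surface after 24 h compound exposure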
SIRT5 block = sirtuin-5 (human) deacylase inhibition | Purified SirT5, succinyl-peptide AMC, trypsin-coupled fluorescence | inhibition, % at 15 µM | Q9NXA8 | AID 652115 | actives 1.1% (n = 330,000); in the data active = inhibition above about 15%
S100A4 MyoIIA = S100A4-myosin IIA interaction inhibition; inhibition, % at 10.7 µM; S100A4/TAMRA-MyoIIA peptide fluorescence polarization; actives 0.14% (n = 360,000); P26447;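 active = mean inhibition of at least 70% across replicates, with every replicate also reaching that level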
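Test system – S100A4 monomer (human) · Compound – single-point compound testing · Schedule – 5 min incubation before reading · Probe or stimulus – TAMRA-labelled myosin IIA heavy-chain peptide probe, 5 nM · Benchmarks – neutral control DMSO, positive control TFP · Medium – Calcium-containing HEPES buffer, pH 7.2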
* hit, by the source's call; nt = not tested or not shown.

SMILES	ERAP1 inh	rRNA inh HTS	CFTR F508del cor	SIRT5 block	S100A4 MyoIIA
C[C@H]1CN([C@@H](C)CO)C(=O)Cc2cc(NS(=O)(=O)c3ccc(F)cc3)ccc2O[C@H]1CN(C)CC1CC1	-3	4	1	-1	-10
C[C@@H]1CN([C@@H](C)CO)C(=O)Cc2cc(N(C)C)ccc2O[C@H]1CN(C)S(=O)(=O)c1ccc(F)cc1	-1	-7	-1	2	4
CCOC(=O)c1ccc2[nH]c3c(c2c1)CCCC3	-1	-27	-2	4	0
O=C(NNS(=O)(=O)c1ccc(F)cc1)c1cccc(O)c1	-4	-3	-1	17*	3
CCCn1c(C(C)Nc2nc(-c3cccc(Br)c3)cs2)nc2ccccc21 (stereo not given)	0	6	0	nt	-1
C[C@H](CO)N1C[C@H](C)[C@H](CN(C)Cc2ccccc2)Oc2c(NS(=O)(=O)c3cn(C)cn3)cccc2C1=O	-1	6	-2	1	6
C[C@@H]1CN([C@H](C)CO)C(=O)c2cc(NS(=O)(=O)c3ccccc3)ccc2O[C@@H]1CN(C)Cc1ccc(C(=O)O)cc1	2	3	0	-4	-4
O=C1Oc2ccccc2C(=O)/C1=C\N1CCN(c2ccccc2)CC1	4	-33*	0	0	-12
O=C(COC(=O)CCC(=O)c1ccc(F)cc1)NCc1ccccc1Cl	-2	-30*	-5	1	-3
Cc1nnc(SCC(=O)Nc2cc(S(=O)(=O)N3CCCC3)ccc2Cl)s1	nt	-6	2	-5	-5
C[C@H]1CN([C@@H](C)CO)C(=O)c2cc(NC(=O)CCCCCC(=O)Nc3ccccc3N)ccc2O[C@H]1CN(C)Cc1ccc(Cl)c(Cl)c1	-1	-16	2	21*	17
CCN(CC)c1nc2c(c(=O)[nH]c(=O)n2C)n1Cc1ccccc1	2	4	3	102*	7
Cc1ccc(C(=O)NNC(=S)NC(=O)COc2ccccc2)cc1	7	-10	-2	2	2
Cn1nnnc1SCc1nc2scc(-c3ccccc3)c2c(=O)[nH]1	-2	-14	2	3	8
CCOC(=O)Cn1c(C(=O)OCC)cc2sccc21	1	0	nt	0	4
CCCc1c(O)nc(SC2CC(=O)N(c3ccc(OC)cc3)C2=O)[nH]c1=O (stereo not given)	-3	10	0	0	-2
O=S(=O)(NC1CCc2ccccc21)c1ccc(S(=O)(=O)N2CCCC2)cc1 (stereo not given)	3	-29*	1	-4	2
CC1CCC(C(C)C)C(OCC(O)C[N+]2(C)CCCCC2)C1 (stereo not given)	103*	nt	2	-1	0
Cc1ccc(CSc2ncnc3ccccc23)cc1	0	-33*	0	-9	-8
CO[C@@H](CN(C)S(=O)(=O)c1ccc(C)cc1)[C@H](C)CN(Cc1ccccc1Cl)[C@H](C)CO	0	3	-2	0	1
COc1ccc(CCNC(=O)CO/N=C/c2cc3c(cc2Br)OCO3)cc1OC	4	-36*	1	-1	6
Cc1[nH]n(-c2ccccc2)c(=O)c1C(c1cccc([N+](=O)[O-])c1)c1c(C)[nH]n(-c2ccccc2)c1=O	-3	-46*	0	0	9
C[C@@H]1CCCCO[C@@H](CN(C)C(=O)Cc2ccccc2)[C@H](C)CN([C@@H](C)CO)C(=O)c2cc(NC(=O)Nc3cccc4ccccc34)ccc2O1	1	1	-1	7	-46
COc1ccc(-c2csc(NC3OC(=O)c4c3ccc(OC)c4OC)n2)cc1OC (stereo not given)	2	nt	4	5	-1
COc1ccc2c3c([nH]c2c1)[C@@H](CO)N(Cc1nccs1)CC31CN(C(=O)C2CCCC2)C1	0	-4	1	4	-5
O=C(CSc1ccc(-c2ccccc2)nn1)c1cccs1	9	-22	-2	16*	1
O=C(Nc1cccc(S(=O)(=O)N2CCCCCC2)c1)c1ccc(Cl)nc1	-7	-11	-2	0	3
C[C@@H]1CN([C@@H](C)CO)C(=O)Cc2cc(NC(=O)Nc3ccc4c(c3)OCO4)ccc2O[C@@H]1CN(C)Cc1ccc(C(=O)O)cc1	12	5	1	-3	-5
COCC(=O)Nc1ccc2c(c1)[C@@H]1C[C@@H](CC(=O)NCc3ccccc3OC)O[C@@H](CO)[C@@H]1O2	-3	0	0	19*	-1
